An excerpt weighted towards active compounds, which were near 1.6% of everything screened.
SDO1 yeast rescue = restores growth of sdo1-depleted yeast; S. cerevisiae sdo1-depleted JHY4D growth rescue, OD600 30 h; active compounds read high; pdr5 snq2 efflux-pump mutant strain; z-score at 10 µM; actives 0.21% (n = 140,000); AID 817;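 active = z-score above 3 at both the 24 hr and the 30 hr optical density reads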;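 also: z-score against mean and SD of all compound wells on the same plate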
TbHK1 inh = T. brucei hexokinase 1 inhibition. actives 0.11% (n = 220,000). recombinant TbHK1, G6PDH-coupled NADH A340. inhibition, % at 10 µM;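 active = inhibition of 50% or more in the single-dose primary screen; inactive = inhibition below 50%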
p47phox inh = p47phox (human) inhibition; P14598; p47phox/p22phox peptide binding, fluorescence polarization, 2 h; inhibition, % at 24.7 µM; actives 0.53% (n = 220,000); AID 1274;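 active = inhibition above about 30%, limit read from the data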;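 also: 0% = p47phox with labelled peptide and 100% = labelled peptide alone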
Target sequence (P14598 whole entry, looked up): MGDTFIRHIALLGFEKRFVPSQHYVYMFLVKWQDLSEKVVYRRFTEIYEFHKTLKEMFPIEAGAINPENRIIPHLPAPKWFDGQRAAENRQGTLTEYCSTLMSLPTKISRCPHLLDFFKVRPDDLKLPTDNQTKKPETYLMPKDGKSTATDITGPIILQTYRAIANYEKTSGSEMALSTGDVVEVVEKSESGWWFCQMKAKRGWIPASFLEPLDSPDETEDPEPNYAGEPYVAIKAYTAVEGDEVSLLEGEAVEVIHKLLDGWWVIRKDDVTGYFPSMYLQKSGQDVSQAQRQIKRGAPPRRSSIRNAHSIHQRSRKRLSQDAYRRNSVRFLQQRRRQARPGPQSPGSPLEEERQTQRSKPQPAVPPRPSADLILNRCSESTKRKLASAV
Yeast growth inh = yeast BB579 growth reduction in restrictive medium | inhibition, % at 10 µM | S. cerevisiae BB579 growth, OD615, 48 h | actives 0.51% (n = 140,000);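 active = inhibition above a set limit, 3 SD over the mean compound inhibition, cut at about 44% in these data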
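Test system: Saccharomyces cerevisiae DeaD strain BB579, replicative lifespan model yeast | Buffer or medium: Restrictive CSMM-D medium | Doses: One dose, 10 µM compound with 0.25% DMSO | Incubation: 48 h exposure, 30 °C | Detection: Culture absorbance at 615 nm | Control set: Amphotericin B at 10 µg/mL as positive control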
Yeast lifespan up = yeast lifespan extension; S. cerevisiae growth with nicotinamide, OD615; deaD strain in restrictive glucose medium; inhibition of the nicotinamide effect, % at 10 µM; actives 0.68% (n = 130,000); AID 775;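 active = inhibition above a set limit, placed 3 SD over the median of all compounds, cut at about 26% in these data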;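 also: 0% = nicotinamide-treated wells and 100% = cells grown without nicotinamide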
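Assay system: engineered S. cerevisiae DeaD replicative-lifespan strain, galactose-grown log-phase cells; medium: restrictive CSMM-D dextrose medium; also added: nicotinamide, 1.5 mM, co-present with compound; schedule: 48 h compound exposure at 30 °C, humidified; detection: absorbance at 615 nm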
RBBP9 inh = human RBBP9 hydrolase inhibition | O75884 | recombinant RBBP9, FP-Rh probe fluorescence polarization | inhibition, % at 7.94 µM | actives 0.2% (n = 220,000);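 active = inhibition above the campaign mean of all tested compounds plus 3 SD, cut at about 14% in these data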;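 also: plate controls were DMSO wells with RBBP9 for no effect and wells lacking RBBP9 protein for full effect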
Target sequence (O75884 whole entry, looked up): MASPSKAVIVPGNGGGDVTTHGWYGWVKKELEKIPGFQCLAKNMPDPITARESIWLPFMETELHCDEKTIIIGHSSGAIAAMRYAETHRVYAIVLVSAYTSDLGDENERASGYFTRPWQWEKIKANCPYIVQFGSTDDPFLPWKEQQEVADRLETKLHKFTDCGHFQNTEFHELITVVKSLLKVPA
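Measured by – fluorescence polarization · Test system – RBBP9 protein · Input – 2.5 µM RBBP9 dispensing solution, before mixing · Measure – percent inhibition from mP, scaled between DMSO and no-protein wells · Benchmarks – DMSO-treated enzyme wells and wells lacking RBBP9 · Times – preincubation 30 min plus labeling 45 min at 25 °C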
* hit, by the source's call; . = no result shown; + = active, no number; ! = not confirmed by another sample.

SMILES	SDO1 yeast rescue	TbHK1 inh	p47phox inh	Yeast growth inh	Yeast lifespan up	RBBP9 inh
CSc1ccc(/C=C(/NC(=O)c2ccc(C)cc2)C(=O)Nc2cccc(F)c2)cc1	1.28	-13.5	67.3*	3.1	1.0	2.6
Nc1ccc(SC(F)(F)F)cc1C(=O)c1ccccc1	-1.97	1.2	-8.3	57.1*	-21.4	-3.9
Cc1ccccc1OCC(=O)NNC(=S)NC(=O)c1ccccc1[N+](=O)[O-]	1.02	-0.7	-0.3	-36.3	1.1	-6.6
CCCC(C(=O)O)N1C(=O)/C(=C/c2cccn2C)SC1=S (stereo not drawn)	0.48	7.1	-88.5	-25.5	26.9*	-3.9
COc1ccccc1S(=O)(=O)Cc1ccc(C(=O)N2CCN(c3ccccc3)CC2)o1	0.29	-5.1	-6.1	-60.2	-12.1	0.7
CCCCc1ccc(NS(=O)(=O)c2cccs2)cc1	-2.78	15.4	-9.2	58.2*	-22.3	-0.8
CCc1ccc2nc(N3C(=O)C(O)=C(C(=O)c4ccco4)C3c3cccs3)sc2c1 (stereo not drawn)	1.58	-0.1	-64.0	-65.2	44.7*	-8.4
N/C(Cc1ccc(Cl)cc1)=N\OC(=O)C1CCCCC1	-2.06	35.8	-8.8	99.8*	-12.8	6.2
CCC(Sc1ccc2nnc(CCNS(=O)(=O)c3ccc(OC)cc3)n2n1)C(=O)OC (stereo not drawn)	.	-5.0	-16.4	.	.	-9.0
Oc1ccc(NCc2ccccc2OCc2ccccc2F)cc1	-0.17	-4.5	-17.5	-28.1	27.0*	6.5
CCC(C)(C)c1ccc(OCCCC[n+]2ccc(C)cc2)c(C(C)(C)CC)c1	.	17.7	33.2*	.	.	-10.3
COc1ccc(NC(=O)Nc2c(C)n(C)n(-c3ccccc3)c2=O)cc1	0.82	-1.2	-12.8	-32.3	-11.5	-0.8
COc1ccc(-c2nnc3sc(COc4ccccc4)nn23)cc1	-1.43	2.4	-2.9	-43.3	-3.1	-10.7
Cc1ccc(-c2c(=O)n(OCc3ccccn3)c3ccccc3[n+]2[O-])cc1	2	-17.8	-11.5	-22.0	54.9	-4.5
O=C(c1ccc(CNc2c(N3CCCC3)c(=O)c2=O)cc1)N1CCN(C2CCCCC2)CC1	1.8	-3.9	34.8*	-35.7	5.2	-11.7
COc1ccc(/C=N/NC(=O)c2csc(-n3nc(C)cc3C(F)(F)F)n2)cc1	-0.46	-33.3	3.4	-45.2	141.6*	5.3
C=CCN1C(=O)C(C(C)CC)NC1=S (stereo not drawn)	1.1	4.7	-11.0	-12.0	-3.3	-6.8
COc1ccc(N2C(=O)C3CCCCC3C2=O)cc1NC(=O)c1ccccc1 (stereo not drawn)	.	2.1	1.5	.	.	0.0
O=C(c1ccco1)N1CCN(C(=O)c2cc(-c3ccncc3)nc3ccc(Br)cc23)CC1	.	-8.4	.	.	.	-2.6
CSC(=S)N/N=C(\C)c1ccc(Br)cc1	.	1.1	1.5	.	.	-10.4
OCc1ccnc2c(O)cccc12	-0.54	14.3	-3.5	54.3*	-14.3	-4.2
Clc1ccccc1-c1nc2nc3ccccc3nc2n1-c1ccc2c(c1)OCO2	-0.94	-22.3	174.3*	-34.9	14.6	-4.8
COc1ccc(-c2cc(N)n(S(=O)(=O)c3c(F)c(F)c(F)c(F)c3F)n2)cc1OC	-2.81	1.2	-12.3	-107.0	76.9*	-6.2
CSc1ccc(Cl)c(C(=O)Nc2ccc(C)cn2)c1	.	-7.1	3.3	.	.	-7.6
O=S1(=O)C=CC(c2ccccc2)C1 (stereo not drawn)	.	-0.4	-10.8	.	.	-5.2
SMILES	SDO1 yeast rescue	TbHK1 inh	p47phox inh	Yeast growth inh	Yeast lifespan up	RBBP9 inh
CCC(C)(C)c1ccc(OCCCC[n+]2cccc(C)c2C)c(C(C)(C)CC)c1	.	28.3	49.2*	.	.	3.0
C=CCn1c(SCC(=O)c2[nH]c(C)c(C(=O)OC)c2C)nc2scc(-c3ccc(OC)c(OC)c3)c2c1=O	-1	-19.3	35.6*	2.5	2.6	6.1
O=c1c(-c2ccc(Cl)cc2)[n+]([O-])c2ccccc2n1OCc1ccccn1	-0.36	-4.6	4.9	-40.7	45.3*	-0.3
O=C(c1cc(C(=O)N2CCOCC2)c2nc3ccccc3n2c1)c1cc(Cl)cc(Cl)c1O	.	-21.8	4.7	.	.	-4.0
Cc1c(NC(=O)C(=O)/C=C(/O)c2ccccc2)c(=O)n(-c2ccccc2)n1C	0.95	-18.5	3.0	-18.3	67.1*	1.8
O=C1C2=C(NC(=S)NC2c2ccc(Cl)cc2)NC(c2ccc(Cl)cc2)N1c1ccc(Cl)cc1 (stereo not drawn)	-1.33	0.4	-22.4	-49.7	-8.1	-14.2
COc1ccc2[nH]c3c4c(ccc3c2c1)C(=O)C=CC4=O	.	-12.7	30.5*	.	.	83.7*
Cc1ccc(NC(=O)CCC(=O)N/N=C/c2cccs2)cc1	.	-7.0	-119.1	.	.	1.8
O=C(Nc1scc(-c2cccs2)c1C(=O)O)c1cccs1	0.54	-22.1	-9.3	-10.2	34.8*	1.9
OCCC1CN(Cc2cn[nH]c2C2CCCCC2)CCN1C1CCCC1 (stereo not drawn)	.	-1.4	-7.1	.	.	-4.5
O=C(/C=C/c1ccccc1)Nc1ncn[nH]1	0.69	-8.8	-10.8	-22.0	35.5*	-6.4
Cc1ccc(-c2csc(NC(=O)CSc3nc4ccccc4c(=O)n3CCCN(C)C)n2)cc1	.	10.8	37.1*	.	.	-10.2
Cc1ccc2cc3c(N)c4c(C)ccc(C)c4nc3nc2c1	.	5.4	31.0*	.	.	-6.3
CC1(C)COC2(OC1)C(=O)N(CN1CCOCC1)c1ccccc12	.	0.3	-2.7	.	.	-1.9
COc1ccccc1CN(Cc1nc2ccccc2c(=O)[nH]1)C(=O)Nc1cccc(C)c1	-1.2	-7.1	-12.5	5.7	66.0*	8.5
COc1cc(/C=C2/C(C)=C(C#N)c3nc(N)c(C#N)c(C)c32)ccc1OCC(=O)O	.	-33.8	-3.9	.	.	2.5
O=C(COc1ccc(Cl)cc1Cl)c1ccc[nH]1	.	0.5	-8.9	.	.	-6.3
Cc1cccc(NC(=O)CSc2cc(C)c(C#N)c3nc4ccccc4n23)c1	.	-5.7	-12.0	.	.	-4.9
Cc1nnc(SC(C(=O)Nc2ccc(Cl)c([N+](=O)[O-])c2)c2ccccc2)[nH]c1=O (stereo not drawn)	.	-5.3	-12.7	.	.	-10.6
CC(=O)c1ccc(NC(=O)Nc2ccc(Br)cc2C)cc1	.	5.1	-4.1	.	.	0.2
c1ccc2[nH]c(-c3ccnc4ccccc34)nc2c1	0.04	-16.6	+!	-44.1	-24.2	-11.9
COc1ccc(S(=O)(=O)n2nc(-c3cc(OC)c(OC)c(OC)c3)cc2N)cc1OC	0.37	-6.1	-12.2	-7.5	-5.0	-9.1
Cc1cccc(-n2c(CCn3nc(C)c([N+](=O)[O-])c3C)n[nH]c2=S)c1	0.82	-6.0	-14.9	-50.3	-8.2	4.3
O=C(Cc1ccccc1)Nn1c(-c2ccccc2)nc2ccccc2c1=O	-0.02	-0.4	-4.5	-1.3	6.5	0.7
O=C(COC(=O)/C=C/c1cccs1)Nc1nc(-c2ccccc2)cs1	0.1	-5.3	-1.2	3.4	6.3	-0.8
